From ChEMBL document CHEMBL1129275, “Synthesis and in vitro and in vivo characteristics of an iodinated analogue of the beta-adrenoceptor antagonist carazolol” (J Med Chem, 1996)

Tests used:
[1] = system: Oryctolagus cuniculus; assay: Biodistribution pattern of [123I]- ligand was evaluated in lung of anesthetized rabbit after Intravenous injection of 50 uCi after 2 hr; assay type: ADME, organism-based; settings: in vivo
Summary of the method: (§1)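 Male New Zealand white rabbits, 2.5–3.5 kg, anesthetized with 5 mg/kg xylazine plus 30 mg/kg ketamine im. Each received 50 uCi radioligand (specific activity > 5000 Ci/mmol) iv via ear vein. Animals were killed with 200 mg/kg pentobarbital im at the set time. Blood was drawn by intracardiac puncture and organs weighed. Gamma counting was decay-corrected, expressed as %ID x kg body weight/g tissue, mean ± SEM, n = 3/time point.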

[2] = system: Oryctolagus cuniculus; assay: Biodistribution pattern of [123I]- ligand was evaluated in fat of anesthetized rabbit after Intravenous injection of 50 uCi after 24 hr; assay type: ADME, organism-based, Adipose tissue; settings: in vivo; summary of the method: as §1
[3] = system: Oryctolagus cuniculus; assay: […] biodistribution pattern of [123I]- ligand was evaluated in kidney of anesthetized rabbit after Intravenous injection of 50 uCi after 2 hr; assay type: ADME, organism-based; settings: in vivo
Summary of the method: (§2)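 Male New Zealand white rabbits (2.5–3.5 kg), anesthetized with xylazine 5 mg/kg plus ketamine 30 mg/kg im, given 50 µCi radioligand (specific activity >5000 Ci/mmol) iv via ear vein. Euthanized at set times by pentobarbital 200 mg/kg im, n = 3/time point. Organs removed and weighed, gamma-counted, decay/weight corrected; expressed as % ID x kg body weight/g tissue, mean ± SEM.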

[4] = system: Oryctolagus cuniculus; assay: Biodistribution pattern of [123I]- ligand was evaluated in left ventricular muscle of anesthetized rabbit after Intravenous injection of 50 uCi after 30 min; assay type: ADME, organism-based, Muscle tissue; settings: in vivo, 0.5 h; summary of the method: as §1
[5] = system: Oryctolagus cuniculus; assay: Biodistribution pattern of [123I]- ligand was evaluated in left atrial muscle of anesthetized rabbit after Intravenous injection of 50 uCi after 24 hr; assay type: ADME, organism-based, Muscle tissue; settings: in vivo; summary of the method: as §1
[6] = system: Oryctolagus cuniculus; assay: Biodistribution pattern of [123I]- ligand was evaluated in spleen of anesthetized rabbit after Intravenous injection of 50 uCi after 30 min; assay type: ADME, organism-based; settings: in vivo, 0.5 h; summary of the method: as §2
[7] = system: Oryctolagus cuniculus; assay: Biodistribution pattern of [123I]- ligand was evaluated in liver of anesthetized rabbit after Intravenous injection of 50 uCi after 30 min; assay type: ADME, organism-based; settings: in vivo, 0.5 h; summary of the method: as §1
[8] = system: Oryctolagus cuniculus; assay: Biodistribution pattern of [123I]- ligand was evaluated in left atrial muscle of anesthetized rabbit after Intravenous injection of 50 uCi after 5 min; assay type: ADME, organism-based, Muscle tissue; settings: in vivo; summary of the method: as §1
[9] = system: Oryctolagus cuniculus; assay: Cerebral biodistribution pattern of [123I]- ligand was evaluated in hypothalamus of anesthetized rabbit after Intravenous injection of 50 uCi after 1 hr; assay type: ADME, organism-based; settings: in vivo; summary of the method: as §2
[10] = system: Oryctolagus cuniculus; assay: Biodistribution pattern of [123I]- ligand was evaluated in blood of anesthetized rabbit after Intravenous injection of 50 uCi after 6 hr; assay type: ADME, organism-based; settings: in vivo; summary of the method: as §1
[11] = system: Oryctolagus cuniculus; assay: Biodistribution pattern of [123I]- ligand was evaluated in liver of anesthetized rabbit after Intravenous injection of 50 uCi after 4 hr; assay type: ADME, organism-based; settings: in vivo; summary of the method: as §1
[12] = system: Oryctolagus cuniculus; assay: Biodistribution pattern of [123I]- ligand was evaluated in right ventricular muscle of anesthetized rabbit after Intravenous injection of 50 uCi after 2 hr; assay type: ADME, organism-based, Muscle tissue; settings: in vivo; summary of the method: as §2
[13] = system: Oryctolagus cuniculus; assay: Biodistribution pattern of [123I]- ligand was evaluated in liver of anesthetized rabbit after Intravenous injection of 50 uCi after 2 hr; assay type: ADME, organism-based; settings: in vivo; summary of the method: as §1
[14] = system: Oryctolagus cuniculus; assay: Biodistribution pattern of [123I]- ligand was evaluated in intestine of anesthetized rabbit after Intravenous injection of 50 uCi after 4 hr; assay type: ADME, organism-based; settings: in vivo; summary of the method: as §1
[15] = system: Oryctolagus cuniculus; assay: Cerebral biodistribution pattern of [123I]- ligand was evaluated in hypothalamus of anesthetized rabbit after Intravenous injection of 50 uCi after 4 hr; assay type: ADME, organism-based; settings: in vivo; summary of the method: as §2
[16] = system: Oryctolagus cuniculus; assay: Cerebral biodistribution pattern of [123I]- ligand was evaluated in frontal cortex of anesthetized rabbit after Intravenous injection of 50 uCi after 24 hr; assay type: ADME, organism-based; settings: in vivo; summary of the method: as §2
[17] = system: Oryctolagus cuniculus; assay: Cerebral biodistribution pattern of [123I]- ligand was evaluated in cerebellum of anesthetized rabbit after Intravenous injection of 50 uCi after 2 hr; assay type: ADME, organism-based; settings: in vivo; summary of the method: as §2
[18] = system: Oryctolagus cuniculus; assay: Biodistribution pattern of [123I]- ligand was evaluated in liver of anesthetized rabbit after Intravenous injection of 50 uCi after 1 hr; assay type: ADME, organism-based; settings: in vivo; summary of the method: as §1
[19] = system: Oryctolagus cuniculus; assay: Cerebral biodistribution pattern of [123I]- ligand was evaluated in hypothalamus of anesthetized rabbit after Intravenous injection of 50 uCi after 24 hr; assay type: ADME, organism-based; settings: in vivo; summary of the method: as §2
[20] = system: Oryctolagus cuniculus; assay: Biodistribution pattern of [123I]- ligand was evaluated in fat of anesthetized rabbit after Intravenous injection of 50 uCi after 5 min; assay type: ADME, organism-based, Adipose tissue; settings: in vivo; summary of the method: as §1
[21] = system: Oryctolagus cuniculus; assay: Cerebral biodistribution pattern of [123I]- ligand was evaluated in cerebellum of anesthetized rabbit after Intravenous injection of 50 uCi after 24 hr; assay type: ADME, organism-based; settings: in vivo; summary of the method: as §2
[22] = system: Oryctolagus cuniculus; assay: Biodistribution pattern of [123I]- ligand was evaluated in spleen of anesthetized rabbit after Intravenous injection of 50 uCi after 2 hr; assay type: ADME, organism-based; settings: in vivo; summary of the method: as §2
[23] = system: Oryctolagus cuniculus; assay: Biodistribution pattern of [123I]- ligand was evaluated in right atrial muscle of anesthetized rabbit after Intravenous injection of 50 uCi after 6 hr; assay type: ADME, organism-based, Muscle tissue; settings: in vivo; summary of the method: as §2
[24] = system: Oryctolagus cuniculus; assay: Cerebral biodistribution pattern of [123I]- ligand was evaluated in hypothalamus of anesthetized rabbit after Intravenous injection of 50 uCi after 30 min; assay type: ADME, organism-based; settings: in vivo, 0.5 h; summary of the method: as §2
[25] = system: Oryctolagus cuniculus; assay: Biodistribution pattern of [123I]- ligand was evaluated in lung of anesthetized rabbit after Intravenous injection of 50 uCi after 30 min; assay type: ADME, organism-based; settings: in vivo, 0.5 h; summary of the method: as §1
[26] = system: Oryctolagus cuniculus; assay: Biodistribution pattern of [123I]- ligand was evaluated in intestine of anesthetized rabbit after Intravenous injection of 50 uCi after 1 hr; assay type: ADME, organism-based; settings: in vivo; summary of the method: as §1
[27] = system: Oryctolagus cuniculus; assay: Biodistribution pattern of [123I]- ligand was evaluated in right ventricular muscle of anesthetized rabbit after Intravenous injection of 50 uCi after 4 hr; assay type: ADME, organism-based, Muscle tissue; settings: in vivo; summary of the method: as §2
[28] = system: Oryctolagus cuniculus; assay: Cerebral biodistribution pattern of [123I]- ligand was evaluated in hypothalamus of anesthetized rabbit after Intravenous injection of 50 uCi after 2 hr; assay type: ADME, organism-based; settings: in vivo; summary of the method: as §2
[29] = system: Oryctolagus cuniculus; assay: Biodistribution pattern of [123I]- ligand was evaluated in spleen of anesthetized rabbit after Intravenous injection of 50 uCi after 6 hr; assay type: ADME, organism-based; settings: in vivo; summary of the method: as §2
[30] = system: Oryctolagus cuniculus; assay: Cerebral biodistribution pattern of [123I]- ligand was evaluated in cerebellum of anesthetized rabbit after Intravenous injection of 50 uCi after 4 hr; assay type: ADME, organism-based; settings: in vivo; summary of the method: as §2
[31] = system: Oryctolagus cuniculus; assay: Biodistribution pattern of [123I]- ligand was evaluated in fat of anesthetized rabbit after Intravenous injection of 50 uCi after 6 hr; assay type: ADME, organism-based, Adipose tissue; settings: in vivo; summary of the method: as §1
[32] = system: Oryctolagus cuniculus; assay: Biodistribution pattern of [123I]- ligand was evaluated in right atrial muscle of anesthetized rabbit after Intravenous injection of 50 uCi after 2 hr; assay type: ADME, organism-based, Muscle tissue; settings: in vivo; summary of the method: as §2
[33] = system: Oryctolagus cuniculus; assay: Cerebral biodistribution pattern of [123I]- ligand was evaluated in striatum of anesthetized rabbit after Intravenous injection of 50 uCi after 1 hr; assay type: ADME, organism-based; settings: in vivo; summary of the method: as §2
[34] = system: Oryctolagus cuniculus; assay: Cerebral biodistribution pattern of [123I]- ligand was evaluated in pituitary gland of anesthetized rabbit after Intravenous injection of 50 uCi after 5 min; assay type: ADME, organism-based; settings: in vivo; summary of the method: as §2
[35] = system: Oryctolagus cuniculus; assay: Biodistribution pattern of [123I]- ligand was evaluated in lung of anesthetized rabbit after Intravenous injection of 50 uCi after 4 hr; assay type: ADME, organism-based; settings: in vivo; summary of the method: as §1
[36] = system: Oryctolagus cuniculus; assay: Biodistribution pattern of [123I]- ligand was evaluated in right ventricular muscle of anesthetized rabbit after Intravenous injection of 50 uCi after 5 min; assay type: ADME, organism-based, Muscle tissue; settings: in vivo; summary of the method: as §2

ID x kg of body weight/g of tissue [1]: 1.29% | ID x kg of body weight/g of tissue [2]: 0.01% | ID x kg of body weight/g of tissue [3]: 0.11% | ID x kg of body weight/g of tissue [4]: < 0.26% | ID x kg of body weight/g of tissue [5]: 0.03% | ID x kg of body weight/g of tissue [6]: 0.41% | ID x kg of body weight/g of tissue [7]: 0.19% | ID x kg of body weight/g of tissue [8]: 0.36% | ID x kg of body weight/g of tissue [9]: 0.06% | ID x kg of body weight/g of tissue [10]: 0.01% | ID x kg of body weight/g of tissue [11]: 0.04% | ID x kg of body weight/g of tissue [12]: 0.18% | ID x kg of body weight/g of tissue [13]: 0.09% | ID x kg of body weight/g of tissue [14]: 0.06% | ID x kg of body weight/g of tissue [15]: 0.03% | ID x kg of body weight/g of tissue [16]: 0.01% | ID x kg of body weight/g of tissue [17]: 0.15% | ID x kg of body weight/g of tissue [18]: 0.13% | ID x kg of body weight/g of tissue [19]: 0.02% | ID x kg of body weight/g of tissue [20]: 0.008% | ID x kg of body weight/g of tissue [21]: 0.07% | ID x kg of body weight/g of tissue [22]: 0.22% | ID x kg of body weight/g of tissue [23]: 0.07% | ID x kg of body weight/g of tissue [24]: 0.09% | ID x kg of body weight/g of tissue [25]: < 1.74% | ID x kg of body weight/g of tissue [26]: 0.1% | ID x kg of body weight/g of tissue [27]: 0.12% | ID x kg of body weight/g of tissue [28]: 0.05% | ID x kg of body weight/g of tissue [29]: 0.07% | ID x kg of body weight/g of tissue [30]: 0.13% | ID x kg of body weight/g of tissue [31]: 0.02% | ID x kg of body weight/g of tissue [32]: 0.13% | ID x kg of body weight/g of tissue [33]: 0.07% | ID x kg of body weight/g of tissue [34]: 0.5% | ID x kg of body weight/g of tissue [35]: 0.82% | ID x kg of body weight/g of tissue [36]: 0.43%
Structure (SMILES): CC(C)(/C=C/I)NC[C@H](O)COc1cccc2[nH]c3ccccc3c12
